Screening data deposited in PubChem by several laboratories.
STAT1 act-1: STAT1 signaling activation. activation (% of control), % at 5.5 µM. AID 932. actives 2.6% (n = 200,000). NIH 3T3 STAT1-luciferase reporter, IFN-gamma, luminescence; 100% = IFN-gamma alone, no compound;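 active = activation above the screen-wide mean activation plus 3 SD, cut at about 130% in these data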
STAT3 blocker: STAT3 signaling inhibition. U3A cells, IL-6 STAT3-luciferase reporter, luminescence; host cell line lacks STAT1. inhibition, % at 5.5 µM. actives 0.89% (n = 190,000);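 active = inhibition above the mean inhibition across all screened compounds plus 3 SD, cut at about 44% in these data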
APP 5'UTR act: activates APP 5'UTR luciferase reporter; actives 1% (n = 190,000); SH-SY5Y APP 5'UTR luciferase reporter, luminescence; zero percent = DMSO vehicle wells; AID 1276; activation, % at 2 µM;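 active = activation above a set limit, based on mean plus 3 SD of controls, cut at about 140% in these data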
NF-kB neuron act: NF-kB expression increase, human neuronal cells; AID 1239; actives 1.6% (n = 190,000); NF-kB reporter expression; hits give high values; fold change at 12.5 µM; in the data active = fold change above about 3.3
STAT3 act-1: increases IL-6 driven STAT3 reporter signal. U3A cells, IL-6 STAT3-luciferase reporter, luminescence; 100% = signal with IL-6 EC80 alone. activation (% of control), % at 5.6 µM. actives 0.91% (n = 190,000);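 active = activation above the screen-wide mean of compound activation plus 3 SD, cut at about 130% in these data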
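Test system: STAT3-luciferase reporter U3A cells; Detection: reporter luminescence signal; Times: 1 h compound pre-exposure, 6 h IL-6 stimulation, 37 °C; Benchmarks: IL-6-only high control; Also added: IL-6 stimulus at 33 ng/mL final.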
STAT1 inh-1: STAT1 signaling inhibition. NIH 3T3 STAT1-luciferase reporter, IFN-gamma, luminescence. inhibition, % at 5.5 µM. actives 0.35% (n = 200,000);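 active = inhibition above a set limit, the mean inhibition across all tested compounds plus 3 SD, cut at about 34% in these data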
STAT3 act-2: confirmation of STAT3 signaling activators. AID 1267. actives 64% (n = 1,200). shares compounds with STAT3 act-1. U3A STAT3-luciferase reporter, IL-6 potentiation, luminescence; U3A cells lack STAT1; 100 means same as IL-6 alone. potentiation (% of control), % at 5.7 µM;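 active = percent activation of the STAT3 luciferase reporter above a set limit taken from the earlier primary screen, cut at about 130% in these data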
NFkB act STAT3ct: NF-kappaB activation in STAT3 activator counter-screen | shares compounds with STAT3 act-1 | human cells, NF-kappaB reporter activation | activation (% of control), % at 5.7 µM | actives 11% (n = 1,200) | AID 1309; in the data active = activation above about 120%;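 also: reporter induced by TNF-alpha stimulation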
STAT1 act-2: counter-screen for STAT3 activators: STAT1 activation. actives 13% (n = 1,200). NIH 3T3 STAT1-luciferase reporter, IFN-gamma, luminescence. activation (% of control), % at 5.7 µM. AID 1318. shares compounds with STAT3 act-1;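 active = activation above the solvent-only control well mean plus 3 SD, set per screening run, cut at about 120% in these data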
STAT1 inh-2: confirmation of STAT1 signaling inhibitors; shares compounds with STAT1 inh-1; NIH 3T3 STAT1-luciferase reporter, IFN-gamma, luminescence; inhibition, % at 5.5 µM; actives 55% (n = 200); AID 1263;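 active = triplicate mean inhibition exceeding the hit cutoff computed for the primary STAT1 screen, cut at about 35% in these data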
NFkB inh STAT1ct: inhibits NF-kappaB, counter-screen to STAT1 inhibitors | shares compounds with STAT1 inh-1 | HEK293T NF-kB luciferase reporter, TNF-alpha induced, luminescence | inhibition, % at 5.7 µM | actives 30% (n = 200);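 active = inhibition above the mean of solvent-only control wells plus 3 SD of those wells, cut at about 15% in these data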
STAT3 inh 2: STAT3 inhibition in STAT1 inhibitor counter-screen; shares compounds with STAT1 inh-1; U3A cells, IL-6 STAT3 luciferase reporter, luminescence; cells lacking STAT1; inhibition, % at 5.7 µM; actives 20% (n = 200); AID 1310;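 active = inhibition above the mean of solvent-only control wells plus 3 SD, set per campaign, cut at about 25% in these data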
Large screens that a line does not name were inactive (follow-up assays come after a bar, where shown). A selection: hits, their analogues and other compounds. The true share with any hit is near 4.9%.

O=C(NCC1CCCO1)c1ccc(COc2ccc(F)cc2)o1 (stereo not drawn)	STAT3 act-1 137.8 | STAT3 act-2 inactive | NFkB act STAT3ct inactive | STAT1 act-2 inactive
COc1ccc(-n2c(SCc3ccccn3)nc3c(c2=O)SCC3)cc1OC	STAT1 inh-1 40 | STAT1 inh-2 inactive | NFkB inh STAT1ct inactive | STAT3 inh 2 inactive
Cc1ccc(-c2csc3ncnc(Sc4nnc(CN5CCCCCC5=O)o4)c23)cc1	STAT1 inh-1 44 | STAT1 inh-2 56 | NFkB inh STAT1ct inactive | STAT3 inh 2 inactive
O=S(=O)(NCc1ccncc1)c1ccccc1	none
Cc1nc(C)c(C(=O)NCc2ccc(Cl)cc2)o1	none
CCOC(=O)c1c(C)oc2c1cc(O)c1ccccc12	APP 5'UTR act 171.7, NF-kB neuron act 3.31, STAT3 act-1 144.6 | STAT3 act-2 151.7 | NFkB act STAT3ct inactive | STAT1 act-2 inactive
CCCCn1c(N)c(N(CCC(C)C)C(=O)COC(=O)c2ccccc2)c(=O)[nH]c1=O	STAT3 act-1 143 | STAT3 act-2 148 | NFkB act STAT3ct inactive | STAT1 act-2 inactive
O=C(CSc1nnc(CCCN2C(=O)c3cccc4cccc(c34)C2=O)n1-c1ccccc1)NCCCN1CCOCC1	none
Cc1cccc(N2CC(O)(c3cccs3)[N+]3=C2CCCC3)c1C (stereo not drawn)	STAT1 inh-1 38.7 | STAT1 inh-2 inactive | NFkB inh STAT1ct inactive | STAT3 inh 2 inactive
Cc1ccc(-n2[nH]c(C)c(C=Nc3cc(C)ccn3)c2=O)cc1	STAT3 act-1 138.2 | STAT3 act-2 inactive | NFkB act STAT3ct inactive | STAT1 act-2 inactive
Cc1ccccc1C(=O)NNC(=O)/C=C/c1ccccc1	none
Cc1nnc(NN2CCOCC2)[nH]c1=O	none
c1ccc(-c2noc(CCC3CCCC3)n2)cc1	none
CC(=O)Nc1ccc(SCC(=O)Nc2cc(C)on2)cc1	none
CCC1Oc2ccccc2N(CC(=O)NCc2cccs2)C1=O (stereo not drawn)	none
COc1cc(NC(=O)c2cc3ccccc3o2)c(OC)cc1Br	STAT3 act-1 149 | STAT3 act-2 135 | NFkB act STAT3ct inactive | STAT1 act-2 inactive
CCCC(=O)Nc1c(C(=O)OCC)[nH]c2ccccc12	STAT3 act-1 169 | STAT3 act-2 149 | NFkB act STAT3ct inactive | STAT1 act-2 inactive
O=C(O)C1CC=CCC1C(=O)Nc1ccccc1 (stereo not drawn)	none
CCOC(=O)c1c(C)sc2c1N(C(=O)CCl)c1cc(Cl)ccc1S2	STAT1 inh-1 36.1 | STAT1 inh-2 40.1 | NFkB inh STAT1ct 30.3 | STAT3 inh 2 inactive
Nc1c(Cl)ncnc1N/N=C/c1ccccn1	none
Cc1cccc(NC(=O)Nc2ccc(C)cc2Br)c1	none
CCOc1ccc(S(=O)(=O)Nc2cccc(C)c2)c2cccnc12	STAT1 inh-1 37.3 | STAT1 inh-2 inactive | NFkB inh STAT1ct inactive | STAT3 inh 2 inactive
Fc1ccc(-c2cnn3c(-c4cccs4)ccnc23)cc1	APP 5'UTR act 220, NF-kB neuron act 6.7, STAT1 inh-1 35 | STAT1 inh-2 inactive | NFkB inh STAT1ct 22 | STAT3 inh 2 inactive
COc1ccc(CCNc2ncnc3cc(OC)c(OC)cc23)cc1OC	STAT1 inh-1 35 | STAT1 inh-2 36 | NFkB inh STAT1ct inactive | STAT3 inh 2 inactive
COc1ccc(CCN=C(N)NS(=O)(=O)c2ccc3ccccc3c2)cc1	none
C=CCNc1sc(C(=O)c2ccccc2)c(N)c1-c1nc2ccccc2s1	STAT3 act-1 142.6 | STAT3 act-2 inactive | NFkB act STAT3ct inactive | STAT1 act-2 inactive
Cc1ccc2[nH]c3c(N4CCN(Cc5ccccc5)CC4)ncnc3c2c1	STAT1 inh-1 36 | STAT1 inh-2 40 | NFkB inh STAT1ct inactive | STAT3 inh 2 inactive
COc1ccc(N2C(=O)c3ccccc3NC23CCC(C)CC3)cc1 (stereo not drawn)	none
CN1CCN(C(=O)C2=C[C@@H](c3ccccc3)C[C@@H](OCCCCO)O2)CC1	none (no result: STAT3 blocker, STAT3 act-1)
O=C(/C=C/c1ccc2c(c1)OCO2)c1ccc(F)cc1	none
CSc1nc(C)c(C(=O)C[n+]2ccc(C)cc2)cc1C#N	none
COc1ccc(CCNC(=O)Cn2c(=O)n(-c3ccc(F)cc3)c(=O)c3sccc32)cc1OC	STAT1 inh-1 50 | STAT1 inh-2 35 | NFkB inh STAT1ct inactive | STAT3 inh 2 inactive
CC(C)c1nnc(NC(=O)CCS(=O)(=O)c2nc(-c3cccs3)cc(C(F)(F)F)n2)s1	STAT1 inh-1 37 | STAT1 inh-2 44 | NFkB inh STAT1ct 15 | STAT3 inh 2 inactive
COc1ccccc1CNc1ncnc2cc(Cl)ccc12	STAT1 inh-1 42 | STAT1 inh-2 38 | NFkB inh STAT1ct inactive | STAT3 inh 2 inactive
S=C(Nc1ccc(Cl)cc1)N1CCCC1	none
CCOC(=O)N1CCN(C(=O)c2ccc(CSc3ccc(Cl)cc3)cc2)CC1	STAT1 inh-1 38 | STAT1 inh-2 39 | NFkB inh STAT1ct inactive | STAT3 inh 2 inactive
O=C(CC(NC(=O)c1ccccc1)c1ccccc1)Nc1cccc2ccccc12 (stereo not drawn)	none
Cc1cccc(NC(=O)CC2SC(=O)N(c3ccccc3)C2=O)c1 (stereo not drawn)	none
COc1cccc(-c2nnc(NC(=O)C(C)C)o2)c1	none
CCOC(=O)/C(=C/C=C1\Sc2cc(C)c(C)cc2N1CC)C(C)=O	STAT1 inh-1 40.2 | STAT1 inh-2 39.9 | NFkB inh STAT1ct inactive | STAT3 inh 2 26.9
